Test results taken from ChEMBL document CHEMBL3784971, “Synthesis, characterization, antimicrobial and biofilm inhibitory studies of new esterquats” (Bioorg Med Chem Lett, 2016).

Assays:
Staphylococcus aureus [1] = test: Antimicrobial activity against Staphylococcus aureus MTCC 96 assessed as growth inhibition after 24 hrs by agar well diffusion method; assay type: functional; conditions: MTCC 96, 24 h
Bacillus subtilis [2] = test: Antimicrobial activity against Bacillus subtilis MTCC 121 assessed as growth inhibition after 24 hrs by agar well diffusion method; assay type: functional; conditions: MTCC 121, 24 h
Staphylococcus aureus [3] = test: Antimicrobial activity against Staphylococcus aureus MLS16 MTCC 2940 assessed as growth inhibition after 24 hrs by agar well diffusion method; assay type: functional; conditions: MLS16 MTCC 2940, 24 h
Micrococcus luteus [4] = test: Antimicrobial activity against Micrococcus luteus MTCC 2470 assessed as growth inhibition after 24 hrs by agar well diffusion method; assay type: functional; conditions: MTCC 2470, 24 h
Raoultella planticola [5] = test: Antimicrobial activity against Klebsiella planticola MTCC 530 assessed as growth inhibition after 24 hrs by agar well diffusion method; assay type: functional; conditions: MTCC 530, 24 h
Escherichia coli [6] = test: Antimicrobial activity against Escherichia coli MTCC 739 assessed as growth inhibition after 24 hrs by agar well diffusion method; assay type: functional; conditions: MTCC 739, 24 h
Pseudomonas aeruginosa = test: Antimicrobial activity against Pseudomonas aeruginosa MTCC 2453 assessed as growth inhibition after 24 hrs by agar well diffusion method; assay type: functional; conditions: MTCC 2453, 24 h
Candida albicans [7] = test: Antimicrobial activity against Candida albicans MTCC 3017 assessed as growth inhibition after 24 hrs by agar well diffusion method; assay type: functional; conditions: MTCC 3017, 24 h
Candida albicans [8] = test: Antimicrobial activity against Candida albicans MTCC 183 assessed as growth inhibition after 24 hrs by agar well diffusion method; assay type: functional; conditions: MTCC 183, 24 h
Candida albicans [9] = test: Antimicrobial activity against Candida albicans MTCC 227 assessed as growth inhibition after 24 hrs by agar well diffusion method; assay type: functional; conditions: MTCC 227, 24 h
Candida albicans [10] = test: Antimicrobial activity against Candida albicans MTCC 854 assessed as growth inhibition after 24 hrs by agar well diffusion method; assay type: functional; conditions: MTCC 854, 24 h
Candida albicans [11] = test: Antimicrobial activity against Candida albicans MTCC 1637 assessed as growth inhibition after 24 hrs by agar well diffusion method; assay type: functional; conditions: MTCC 1637, 24 h
Candida albicans [12] = test: Antimicrobial activity against Candida albicans MTCC 3018 assessed as growth inhibition after 24 hrs by agar well diffusion method; assay type: functional; conditions: MTCC 3018, 24 h
Candida albicans [13] = test: Antimicrobial activity against Candida albicans MTCC 3958 assessed as growth inhibition after 24 hrs by agar well diffusion method; assay type: functional; conditions: MTCC 3958, 24 h
Candida albicans [14] = test: Antimicrobial activity against Candida albicans MTCC 4748 assessed as growth inhibition after 24 hrs by agar well diffusion method; assay type: functional; conditions: MTCC 4748, 24 h
Candida albicans [15] = test: Antimicrobial activity against Candida albicans MTCC 7315 assessed as growth inhibition after 24 hrs by agar well diffusion method; assay type: functional; conditions: MTCC 7315, 24 h
Candida parapsilosis [16] = test: Antimicrobial activity against Candida parapsilosis MTCC 1744 assessed as growth inhibition after 24 hrs by agar well diffusion method; assay type: functional; conditions: Lodderomyces parapsilosis, MTCC 1744, 24 h
[Candida] aaseri [17] = Antimicrobial activity against Candida aaseri MTCC 1962 assessed as growth inhibition after 24 hrs by agar well diffusion method; assay type: functional; conditions: Yamadazyma aaseri, MTCC 1962, 24 h
Nakaseomyces glabratus [18] = test: Antimicrobial activity against Candida glabrata MTCC 3019 assessed as growth inhibition after 24 hrs by agar well diffusion method; assay type: functional; conditions: MTCC 3019, 24 h
Pichia kudriavzevii [19] = test: Antimicrobial activity against Candida krusei MTCC 3020 assessed as growth inhibition after 24 hrs by agar well diffusion method; assay type: functional; conditions: MTCC 3020, 24 h
Pichia sporocuriosa [20] = test: Antimicrobial activity against Issatchenkia hanoiensis MTCC 4755 assessed as growth inhibition after 24 hrs by agar well diffusion method; assay type: functional; conditions: MTCC 4755, 24 h
Staphylococcus aureus [21] = test: Bactericidal activity against Staphylococcus aureus MTCC 96 after 24 hrs by serial dilution method; assay type: functional; conditions: MTCC 96, 24 h
Bacillus subtilis [22] = test: Bactericidal activity against Bacillus subtilis MTCC 121 after 24 hrs by serial dilution method; assay type: functional; conditions: MTCC 121, 24 h
Staphylococcus aureus [23] = test: Bactericidal activity against Staphylococcus aureus MLS16 MTCC 2940 after 24 hrs by serial dilution method; assay type: functional; conditions: MLS16 MTCC 2940, 24 h
Micrococcus luteus [24] = test: Bactericidal activity against Micrococcus luteus MTCC 2470 after 24 hrs by serial dilution method; assay type: functional; conditions: MTCC 2470, 24 h
Raoultella planticola [25] = test: Bactericidal activity against Klebsiella planticola MTCC 530 after 24 hrs by serial dilution method; assay type: functional; conditions: MTCC 530, 24 h
Escherichia coli [26] = test: Bactericidal activity against Escherichia coli MTCC 739 after 24 hrs by serial dilution method; assay type: functional; conditions: MTCC 739, 24 h
Candida albicans [27] = test: Fungicidal activity against Candida albicans MTCC 3017 after 24 hrs by serial dilution method; assay type: functional; conditions: MTCC 3017, 24 h
Candida albicans [28] = test: Fungicidal activity against Candida albicans MTCC 183 after 24 hrs by serial dilution method; assay type: functional; conditions: MTCC 183, 24 h
Candida albicans [29] = test: Fungicidal activity against Candida albicans MTCC 227 after 24 hrs by serial dilution method; assay type: functional; conditions: MTCC 227, 24 h
Candida albicans [30] = test: Fungicidal activity against Candida albicans MTCC 854 after 24 hrs by serial dilution method; assay type: functional; conditions: MTCC 854, 24 h
Candida albicans [31] = test: Fungicidal activity against Candida albicans MTCC 1637 after 24 hrs by serial dilution method; assay type: functional; conditions: MTCC 1637, 24 h
Candida albicans [32] = test: Fungicidal activity against Candida albicans MTCC 3018 after 24 hrs by serial dilution method; assay type: functional; conditions: MTCC 3018, 24 h
Candida albicans [33] = test: Fungicidal activity against Candida albicans MTCC 3958 after 24 hrs by serial dilution method; assay type: functional; conditions: MTCC 3958, 24 h
Candida albicans [34] = test: Fungicidal activity against Candida albicans MTCC 4748 after 24 hrs by serial dilution method; assay type: functional; conditions: MTCC 4748, 24 h
Candida albicans [35] = test: Fungicidal activity against Candida albicans MTCC 7315 after 24 hrs by serial dilution method; assay type: functional; conditions: MTCC 7315, 24 h
Candida parapsilosis [36] = test: Fungicidal activity against Candida parapsilosis MTCC 1744 after 24 hrs by serial dilution method; assay type: functional; conditions: Lodderomyces parapsilosis, MTCC 1744, 24 h
[Candida] aaseri [37] = Fungicidal activity against Candida aaseri MTCC 1962 after 24 hrs by serial dilution method; assay type: functional; conditions: Yamadazyma aaseri, MTCC 1962, 24 h
Nakaseomyces glabratus [38] = test: Fungicidal activity against Candida glabrata MTCC 3019 after 24 hrs by serial dilution method; assay type: functional; conditions: MTCC 3019, 24 h
Pichia kudriavzevii [39] = test: Fungicidal activity against Candida krusei MTCC 3020 after 24 hrs by serial dilution method; assay type: functional; conditions: MTCC 3020, 24 h
Pichia sporocuriosa [40] = test: Fungicidal activity against Issatchenkia hanoiensis MTCC 4755 after 24 hrs by serial dilution method; assay type: functional; conditions: MTCC 4755, 24 h
Staphylococcus aureus [41] = test: Antibiofilm activity against Staphylococcus aureus MTCC 96 after 24 hrs by crystal violet staining based assay; assay type: functional, organism-based; conditions: MTCC 96, 24 h
Method in brief: (§1)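 Biofilm inhibition tested for amine esters and esterquats. IC50 values (µg/mL) are the mean of three determinations, with ciprofloxacin as reference.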

Bacillus subtilis [42] = test: Antibiofilm activity against Bacillus subtilis MTCC 121 after 24 hrs by crystal violet staining based assay; assay type: functional, organism-based; conditions: MTCC 121, 24 h; method in brief: as §1
Staphylococcus aureus [43] = test: Antibiofilm activity against Staphylococcus aureus MLS16 MTCC 2940 after 24 hrs by crystal violet staining based assay; assay type: functional, organism-based; conditions: MLS16 MTCC 2940, 24 h; method in brief: as §1
Micrococcus luteus [44] = test: Antibiofilm activity against Micrococcus luteus MTCC 2470 after 24 hrs by crystal violet staining based assay; assay type: functional, organism-based; conditions: MTCC 2470, 24 h; method in brief: as §1

MIC (Staphylococcus aureus [1]): 15.6 µg/mL | MIC (Bacillus subtilis [2]): 15.6 µg/mL | MIC (Staphylococcus aureus [3]): 7.8 µg/mL | MIC (Micrococcus luteus [4]): 7.8 µg/mL | MIC (Escherichia coli [6]): 15.6 µg/mL | MIC (Pseudomonas aeruginosa): > 125 µg/mL | MIC (Candida albicans [7]): 31.2 µg/mL | MIC (Candida albicans [8]): 31.2 µg/mL | MIC (Candida albicans [9]): 31.2 µg/mL | MIC (Candida albicans [10]): 31.2 µg/mL | MIC (Candida albicans [11]): 62.5 µg/mL | MIC (Candida albicans [12]): 62.5 µg/mL | MIC (Candida albicans [13]): 62.5 µg/mL | MIC (Candida albicans [14]): 15.6 µg/mL | MIC (Candida albicans [15]): 31.2 µg/mL | MIC (Candida parapsilosis [16]): 62.5 µg/mL | MIC ([Candida] aaseri [17]): 31.2 µg/mL | MIC (Nakaseomyces glabratus [18]): 31.2 µg/mL | MIC (Pichia kudriavzevii [19]): 62.5 µg/mL | MIC (Pichia sporocuriosa [20]): 31.2 µg/mL | IC50 (Staphylococcus aureus [41]): 9.1 µg/mL | IC50 (Bacillus subtilis [42]): 8.5 µg/mL | IC50 (Staphylococcus aureus [43]): 22.2 µg/mL | IC50 (Micrococcus luteus [44]): 8.8 µg/mL
SMILES: CCCCCCCCCCCC[N+](C)(C)CCCCCCCCCCC(=O)OC.[Cl-]
MIC (Raoultella planticola [5]): 7.8 µg/mL | MBC (Staphylococcus aureus [21]): 31.2 µg/mL | MBC (Bacillus subtilis [22]): 31.2 µg/mL | MBC (Staphylococcus aureus [23]): 31.2 µg/mL | MBC (Micrococcus luteus [24]): 31.2 µg/mL | MBC (Raoultella planticola [25]): 15.6 µg/mL | MBC (Escherichia coli [26]): 31.2 µg/mL | MFC (Candida albicans [27]): 62.5 µg/mL | MFC (Candida albicans [28]): 31.2 µg/mL | MFC (Candida albicans [29]): 31.2 µg/mL | MFC (Candida albicans [30]): 62.5 µg/mL | MFC (Candida albicans [31]): 62.5 µg/mL | MFC (Candida albicans [32]): 62.5 µg/mL | MFC (Candida albicans [33]): 31.2 µg/mL | MFC (Candida albicans [34]): 31.2 µg/mL | MFC (Candida albicans [35]): 31.2 µg/mL | MFC (Candida parapsilosis [36]): 62.5 µg/mL | MFC ([Candida] aaseri [37]): 62.5 µg/mL | MFC (Nakaseomyces glabratus [38]): 31.2 µg/mL | MFC (Pichia kudriavzevii [39]): 62.5 µg/mL | MFC (Pichia sporocuriosa [40]): 62.5 µg/mL
